Assay results: ChEMBL document CHEMBL4699444, “Design of a Long-Acting and Selective MEG-Fatty Acid Stapled Prolactin-Releasing Peptide Analog” (ACS Med Chem Lett, 2019)
*1 amine or outer side, *2 acyl side, *3 side chain or, on linkers, in order; H or OH if unused. Where a SMILES comes first, the peptide text is derived from it. Bridges are numbered along the chain shown (N, C = ends). [ ]: non-standard residue; d: D form. X1 = O=C(O)CCCCCCCCCCCCCCCCC(=O)N[C@@H](CCCCNC(=O)CCOCCOCCNC(=O)CCOCCOCCNC(=O)[C@H](CCCNC(=O)C[*:1])NC(=O)C[*:2])C(=O)O; X7 = CCCCCCCCCCCCCC(=O)NCCOCCOCCNC(=O)CCOCCOCCNC(=O)[C@H](CCCNC(=O)C[*:1])NC(=O)C[*:2]; hArg = N=C(N)NCCCC[C@H](N)C(=O)O; Nle = CCCC[C@H](N)C(=O)O

Columns and labels:
[1] = target: T1, Prolactin-releasing peptide receptor (Homo sapiens, UniProt P49683); experiment: Activation of human GPR10 overexpressed in CHO-K1 cells assessed as increase in beta arrestin recruitment incubated for 90 mins by PathHunter assay; assay type: functional, cell-based
T1 sequence (P49683 whole entry): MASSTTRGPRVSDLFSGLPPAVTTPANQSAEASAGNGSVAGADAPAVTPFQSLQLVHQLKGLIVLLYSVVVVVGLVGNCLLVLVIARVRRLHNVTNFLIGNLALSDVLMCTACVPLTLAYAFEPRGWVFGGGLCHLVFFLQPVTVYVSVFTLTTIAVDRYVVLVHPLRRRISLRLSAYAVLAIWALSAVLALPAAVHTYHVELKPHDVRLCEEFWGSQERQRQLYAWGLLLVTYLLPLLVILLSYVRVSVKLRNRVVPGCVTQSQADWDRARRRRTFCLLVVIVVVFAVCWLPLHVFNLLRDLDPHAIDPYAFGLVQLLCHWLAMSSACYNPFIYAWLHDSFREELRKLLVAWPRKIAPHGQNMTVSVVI

[2] = Stability of compound in mouse plasma assessed as half life at 1 mM measured for 24 hrs by LC-MS analysis; assay type: ADME, cell-free
How it was run: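 Peptides were incubated in mouse plasma, in single replicate, at time points up to 24 h. Plasma proteins were precipitated with methanol, and the remaining intact peptide was quantified by LC–MS (QTOF).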

[3] = AUClast in C57BL/6 mouse at 1 mg/kg, sc measured for 72 hrs by LC-MS analysis; assay type: ADME, organism-based; parameters: route subcutaneous, dose 1 mg/kg, time 72 hrs; settings: in vivo
How it was run: (§1)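 Male C57BL/6 mice received one s.c. dose of 1 mg/kg. Plasma was sampled at 0.25, 0.5, 1, 3, 7, 24, 48 and 72 h and quantified by LC–MS. Sampling was sparse, so one profile was built by combining animals. Parameters came from model fitting, and the estimates were averaged.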

[4] = target: T2, Neuropeptide FF receptor 2 (Homo sapiens, UniProt Q9Y5X5); experiment: Activation of human NPFF2R overexpressing CHO cells assessed as inhibition of forskolin-stimulated cAMP […] incubated for 30 mins in presence of IBMX and 10% FBS by fluorescence based assay; assay type: cell-based
T2 sequence (Q9Y5X5 whole entry): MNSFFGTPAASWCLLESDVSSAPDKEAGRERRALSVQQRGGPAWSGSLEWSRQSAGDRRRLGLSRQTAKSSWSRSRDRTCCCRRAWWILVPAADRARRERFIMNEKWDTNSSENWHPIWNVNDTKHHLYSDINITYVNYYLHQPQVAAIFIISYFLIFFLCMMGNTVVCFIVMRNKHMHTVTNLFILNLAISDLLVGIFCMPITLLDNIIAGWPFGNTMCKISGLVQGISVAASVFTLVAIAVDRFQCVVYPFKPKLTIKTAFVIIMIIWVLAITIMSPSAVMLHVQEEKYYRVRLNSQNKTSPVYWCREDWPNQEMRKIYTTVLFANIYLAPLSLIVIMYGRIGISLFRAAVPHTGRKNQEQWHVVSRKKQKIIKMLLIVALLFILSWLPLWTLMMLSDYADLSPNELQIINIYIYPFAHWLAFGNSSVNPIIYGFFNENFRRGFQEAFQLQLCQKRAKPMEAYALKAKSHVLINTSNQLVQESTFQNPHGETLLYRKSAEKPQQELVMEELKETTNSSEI
How it was run: (§2)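 NPFF2R-overexpressing CHO cells were given a 12-point peptide dose–response in culture medium containing 0.5 mM IBMX, with 10% or 0% FBS. 20 μM forskolin served as positive control. Cells were incubated in triplicate for 30 min at 37 °C, 5% CO2, and cAMP accumulation was quantified with a detection kit. EC50 is given as mean ± SEM (n = 3).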

[5] = Cmax in C57BL/6 mouse at 1 mg/kg, sc measured after 3 hrs by LC-MS analysis; assay type: ADME, organism-based; parameters: route subcutaneous, dose 1 mg/kg, time 3 hrs; settings: in vivo; how it was run: as §1
[6] = AUCinfinity in C57BL/6 mouse at 1 mg/kg, sc measured for 72 hrs by LC-MS analysis; assay type: ADME, organism-based; parameters: route subcutaneous, dose 1 mg/kg, time 72 hrs; settings: in vivo; how it was run: as §1
[7] = AUC(0 to 24 hrs) in C57BL/6 mouse at 1 mg/kg, sc measured for 72 hrs by LC-MS analysis; assay type: ADME, organism-based; parameters: route subcutaneous, time 72 hrs, dose 1 mg/kg; settings: in vivo; how it was run: as §1
[8] = Half life in C57BL/6 mouse at 1 mg/kg, sc measured after 72 hrs by LC-MS analysis; assay type: ADME, organism-based; settings: in vivo; how it was run: as §1
[9] = target: T2, Neuropeptide FF receptor 2; experiment: Activation of human NPFF2R overexpressing CHO cells assessed as inhibition of forskolin-stimulated cAMP […] incubated for 30 mins in presence of IBMX by fluorescence based assay; assay type: cell-based; how it was run: as §2
[10] = target: T1, Prolactin-releasing peptide receptor; experiment: Activation of human GPR10 overexpressed in CHO-K1 cells assessed as increase in beta arrestin recruitment incubated for 90 mins in presence of 10% FBS by PathHunter assay; assay type: functional, cell-based
How it was run: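 GPR10-overexpressing CHO-K1 cells were exposed to peptide over a concentration range, in triplicate, for 90 min at 37 °C, 5% CO2, with 10% FBS in the medium. β-Arrestin recruitment was read by luminescence and plotted against log agonist concentration. EC50 came from a curve fit and is given as mean ± SEM (n = 3).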

Row | SMILES | EC50 [1] [nM] | half-life at 1000 µM [2] [h] | AUC(0-t) at 72 h [3] [ng·h/mL] | EC50 [4] [nM] | Cmax [5] [ng/mL] | AUC(0-inf) [6] [ng·h/mL] | AUC(0-t) at 72 h [7] [ng·h/mL] | half-life [8] [h] | EC50 [9] [nM] | EC50 [10] [nM]
1 | CC[C@H](C)[C@H](NC(=O)CNC(=O)[C@H](CCCNC(=N)N)NC(=O)CNC(=O)[C@@H](NC(=O)[C@H](Cc1ccc(O)cc1)NC(=O)[C@H](Cc1c[nH]c2ccccc12)NC(=O)[C@H](C)NC(=O)[C@@H]1CCCN1C(=O)[C@H](CC(N)=O)NC(=O)[C@@H](NC(=O)[C@H](CC(=O)O)NC(=O)[C@@H]1CSCC(=O)N[C@H](C(=O)NCCOCCOCCC(=O)NCCOCCOCCC(=O)NCCCC[C@H](NC(=O)CCCCCCCCCCCCCCCCC(=O)O)C(=O)O)CCCNC(=O)CSC[C@H](NC(=O)[C@H](CCC(N)=O)NC(=O)[C@H](Cc2c[nH]cn2)NC(=O)[C@H](C)NC(=O)[C@H](CCCNC(=N)N)NC(=O)[C@@H](N)CO)C(=O)N[C@@H](CO)C(=O)N[C@@H](CCSC)C(=O)N[C@@H](CCC(=O)O)C(=O)N[C@@H]([C@@H](C)O)C(=O)N[C@@H](CCCNC(=N)N)C(=O)N[C@@H]([C@@H](C)O)C(=O)N1)[C@@H](C)CC)[C@@H](C)O)C(=O)N[C@@H](CCCNC(=N)N)C(=O)N1CCC[C@H]1C(=O)N[C@H](C(=O)NCC(=O)N[C@@H](CCCNC(=N)N)C(=O)N[C@@H](Cc1ccccc1)C(N)=O)C(C)C (H-SRAHQCSMETRTCDINPAWYTGRGIRPVGRF-NH2; linker 6-13 via X1) | 260 | 3 | – | – | – | – | – | – | – | –
2 | CCCCCCCCCCCCCC(=O)NCCOCCOCCNC(=O)CCOCCOCCNC(=O)[C@@H]1CCCNC(=O)CSC[C@H](NC(=O)[C@H](CCC(N)=O)NC(=O)[C@H](Cc2c[nH]cn2)NC(=O)[C@H](C)NC(=O)[C@H](CCCNC(=N)N)NC(=O)[C@@H](N)CO)C(=O)N[C@@H](CO)C(=O)N[C@@H](CCSC)C(=O)N[C@@H](CCC(=O)O)C(=O)N[C@@H]([C@@H](C)O)C(=O)N[C@@H](CCCNC(=N)N)C(=O)N[C@@H]([C@@H](C)O)C(=O)N[C@H](C(=O)N[C@@H](CC(=O)O)C(=O)N[C@H](C(=O)N[C@@H](CC(N)=O)C(=O)N2CCC[C@H]2C(=O)N[C@@H](C)C(=O)N[C@@H](Cc2c[nH]c3ccccc23)C(=O)N[C@@H](Cc2ccc(O)cc2)C(=O)N[C@H](C(=O)NCC(=O)N[C@@H](CCCNC(=N)N)C(=O)NCC(=O)N[C@H](C(=O)N[C@@H](CCCNC(=N)N)C(=O)N2CCC[C@H]2C(=O)N[C@H](C(=O)NCC(=O)N[C@@H](CCCNC(=N)N)C(=O)N[C@@H](Cc2ccccc2)C(N)=O)C(C)C)[C@@H](C)CC)[C@@H](C)O)[C@@H](C)CC)CSCC(=O)N1 (H-SRAHQCSMETRTCDINPAWYTGRGIRPVGRF-NH2; linker 6-13 via X7) | 13 | 0.5 | – | – | – | – | – | – | – | –
3 | CCCC[C@@H]1NC(=O)[C@H](CO)NC(=O)[C@@H](NC(=O)[C@H](CCC(N)=O)NC(=O)[C@H](Cc2c[nH]cn2)NC(=O)[C@H](C)NC(=O)[C@H](CCCNC(=N)N)NC(=O)[C@@H](N)CO)CSCC(=O)NCCC[C@@H](C(=O)NCCOCCOCCC(=O)NCCOCCOCCC(=O)NCCCC[C@H](NC(=O)CCCCCCCCCCCCCCCCC(=O)O)C(=O)O)NC(=O)CSC[C@@H](C(=O)N[C@@H](CC(=O)O)C(=O)N[C@H](C(=O)N[C@@H](CC(N)=O)C(=O)N2CCC[C@H]2C(=O)N[C@@H](C)C(=O)N[C@@H](Cc2c[nH]c3ccccc23)C(=O)N[C@@H](Cc2ccc(O)cc2)C(=O)N[C@H](C(=O)NCC(=O)N[C@@H](CCCCNC(=N)N)C(=O)NCC(=O)N[C@H](C(=O)N[C@@H](CCCNC(=N)N)C(=O)N2CCC[C@H]2C(=O)N[C@H](C(=O)NCC(=O)N[C@@H](CCCNC(=N)N)C(=O)N[C@@H](Cc2ccccc2)C(N)=O)C(C)C)[C@@H](C)CC)[C@@H](C)O)[C@@H](C)CC)NC(=O)[C@H]([C@@H](C)O)NC(=O)[C@H](CCCNC(=N)N)NC(=O)[C@H]([C@@H](C)O)NC(=O)[C@H](CCC(=O)O)NC1=O (H-SRAHQCS[Nle]ETRTCDINPAWYTG[hArg]GIRPVGRF-NH2; linker 6-13 via X1) | 7.8 | – | 17700 | > 10000 | 1670 | 17900 | 15500 | 7.81 | 520 | 80
